High-throughput results deposited in PubChem by several laboratories.
Sampled rows, rich in hits. Any-hit rate of the full collection: about 2.4%.
STAT1 inh: inhibitors of IFN-gamma induced STAT1 signaling; 200,000 compounds, 0.35% hits; AID 920; NIH 3T3 STAT1-luciferase reporter, luminescence; inhibition, % at 5.5 µM;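 active = inhibition above a set limit, the mean inhibition across all tested compounds plus 3 SD, cut at about 34% in these data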;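 note: 0% = IFN-gamma with DMSO and 100% = IFN-gamma with 300 µM nifuroxazide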
MT stabilizer: microtubule stabilization, imaging screen. 200,000 compounds, 0.83% hits. % tubulin-high responders, % at 10 µM. HeLa tubulin immunostaining HCS, 24 h; share of cells brighter than vehicle mean+2SD;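 active = plate Z-score above 3 for both tubulin-high and condensed-nucleus cell shares, with cell loss under 80%, at 10 µM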;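 note: anti alpha tubulin signal scored within the nucleus-defined area of each cell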
STAT3 inh: reduces IL-6 driven STAT3 reporter signal. U3A cells, IL-6 STAT3-luciferase reporter, luminescence; host cell line lacks STAT1. 190,000 compounds, 0.89% hits. inhibition, % at 5.5 µM;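 active = inhibition above the mean inhibition across all screened compounds plus 3 SD, cut at about 44% in these data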;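 note: 0% = DMSO only wells and 100% = 100 µM nifuroxazide control wells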
STAT3 activator: STAT3 signaling activation | U3A cells, IL-6 STAT3-luciferase reporter, luminescence; 100% = signal with IL-6 EC80 alone | activation (% of control), % at 5.6 µM | 190,000 compounds, 0.91% hits | AID 871;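 active = activation above the screen-wide mean of compound activation plus 3 SD, cut at about 130% in these data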;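 note: 0% = background luminescence of wells with medium and substrate only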
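Material: STAT3-luciferase reporter U3A cells; Probe or stimulus: IL-6 (33 ng/mL); Incubation: compound pre-incubation 1 h before IL-6, then 6 h stimulation at 37 °C; Technique: luminescence from STAT3-driven luciferase reporter; Evaluation: % activation versus median of IL-6-stimulated wells; Controls: IL-6-only high control.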
b-catenin transl: modulators of beta-catenin nuclear translocation; nuclear translocation activity, % at 5 µM; 190,000 compounds, 0.3% hits; HeLa beta-catenin nuclear translocation, immunofluorescence imaging; AID 1665;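 active = nuclear translocation activity above 50% at 5 µM, with a well cell count of 50 or more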;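 note: per-cell ratio of nuclear to cytoplasmic median beta-catenin stain intensity; plate controls were DMSO negative control for no effect and GSK-3 inhibitor IX positive control for full effect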
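Technique: fluorescence imaging of beta-catenin antibody stain plus DAPI / Material: human HeLa cell line / Incubation: compound treatment 24 h, 37°C, 5% CO2 / Read-out basis: % activation of per-cell nuclear versus cytoplasmic median beta-catenin signal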
Starred values were filed as active, the others as inactive; · = no result given.

SMILES | STAT1 inh | MT stabilizer | STAT3 inh | STAT3 activator | b-catenin transl
COc1ccc(-n2ncc3c(N4CCCCC4)ncnc32)cc1 | 72* | 2 | 107* | 13 | 2
CCOc1ccc(S(=O)(=O)Nc2cccc(OC)c2)cc1 | 4 | 16* | 20 | 88 | ·
CN1CCN(NC(=O)c2cccc(C(F)(F)F)c2)CC1 | · | · | · | · | 1
CC(C)c1ccc(/C=C(\c2nc3ccccc3[nH]2)S(=O)(=O)c2ccccc2)cc1 | 4 | 27* | -7 | 104 | 27
COCCCNc1nc2nonc2nc1N1CCC(C(C)N2CCOCC2)CC1 (stereo unspecified) | 6 | 1 | 15 | 91 | 0
CCNc1ccc(C(=O)OC(C(=O)NC(N)=O)C(C)C)cc1[N+](=O)[O-] (stereo unspecified) | 6 | 3 | 4 | 102 | -4
CCOC(=O)N1CCN(C(=O)c2cc3c(s2)-c2ccccc2OC3)CC1 | 5 | 7 | 5 | 100 | 4
C=CCCC(=O)Nc1nc(C)c(-c2csc(Nc3ccccc3OC)n2)s1 | -13 | 36 | 7 | 98 | 56*
COc1ccc(NCC(=O)n2c(C)c(C)c3ccccc32)cc1 | 6 | 20* | 20 | 89 | 41
Clc1ccc2c(c1)C(C1=NCCN1)c1ccccc1CS2 (stereo unspecified) | 0 | 24* | 1 | 97 | ·
COc1ccc(C(=S)N2CCN(c3cccc(Cl)c3)CC2)c(OC)c1 | 4 | 18* | 4 | 102 | 107*
Cc1cc(C)cc(NS(=O)(=O)c2cnc(Cl)c(Cl)c2)c1 | -3 | 3 | -4 | 104 | -4
CCc1ccc(C2=NN(C(=O)OC)C(O)(C(F)(F)F)C2)cc1 (stereo unspecified) | 38* | 1 | 69* | 48 | -1
O=C(/C=C/c1cccs1)N1CCC2(CC1)Oc1ccc(Cl)cc1C(=O)C21CC(c2cccnc2)=NO1 (stereo unspecified) | · | · | · | · | 52*
COc1cc(NC(=S)Nc2cccc(Cl)c2Cl)c(OC)cc1Cl | -1 | 1 | -1 | 101 | 0
O=C1N(Cc2cccnc2)C[C@@H]2C[C@@H](c3cccc(OC4CCCC4)c3)N3CCC[C@@]123 | -7 | 3 | 0 | 105 | 0
COc1ccc(C(C)C)cc1S(=O)(=O)n1cnc(C)c1 | -3 | 18* | 4 | 103 | ·
CC(C)=CC[N+]1(C)CCCCC1 | 1 | 4 | 6 | 94 | 0
COc1ccc(-c2cc(C(=O)O)c3ccccc3n2)c(OC)c1 | 2 | 4 | 1 | 102 | 0
O=C1/C(=C/c2ccncc2)CCc2ccccc21 | · | · | · | · | 1
CC(=O)O[C@@]12CO[C@@H]1C[C@H](O)[C@@]1(C)C(=O)[C@H](O)C3=C(C)[C@@H](OC(=O)[C@H](O)[C@@H](NC(=O)OC(C)(C)C)c4ccccc4)C[C@](O)([C@@H](OC(=O)c4ccccc4)[C@H]21)C3(C)C | · | · | · | · | 77*
Cc1ccc(CNC(=O)Cc2ccc(-n3cccc3)cc2)cc1 | 12 | 10 | 5 | 99 | -2
Cc1ccc(C(=O)N2CCN(c3cccc(Cl)c3)CC2)cc1C | 1 | 24* | -3 | 108 | 19
COC(=O)CCCNC(=O)c1ccccn1 | -10 | 2 | 1 | 106 | -1
Cn1c(=O)[nH]c(=O)c2c1nc1n2CC(COc2ccc3ccccc3c2)O1 (stereo unspecified) | · | · | · | · | 0
SMILES | STAT1 inh | MT stabilizer | STAT3 inh | STAT3 activator | b-catenin transl
Cc1cccc(OCc2n[nH]c(=S)n2C2CCCCC2)c1 | 0 | 32* | 16 | 90 | 2
Cc1ccc(N/C=C/C(=O)c2cccs2)cc1 | 83* | 1 | 98* | 18 | -5
N#CC1=C(N)Oc2ccc3ccc(O)cc3c2C1c1cccnc1 (stereo unspecified) | 5 | 3 | 5 | 100 | -3
COc1cc(C(F)(F)F)c(C(=O)NCc2cccc(Cl)c2)cn1 | · | · | · | · | 1
C=CCn1c(SCc2csc(C)n2)nc2sc3c(c2c1=O)CCC(C)C3 (stereo unspecified) | 4 | 26* | 9 | 95 | 1
CCOC(=O)C1=C(CN2CCN(CCC#N)CC2)NC(=O)NC1c1ccc2c(c1)OCO2 (stereo unspecified) | 11 | 2 | 12 | 99 | 0
COc1cccc(-c2nc(-c3ccccn3)no2)c1 | 60* | 2 | 95* | 19 | -1
COc1ccc(-n2c(C)cc(C3=NNC(=NC4CC4)SC3)c2C)cc1 | 62* | 2 | 28 | 80 | 0
CN(C)C(CNC(=S)Nc1ccccc1Cl)c1cccnc1 (stereo unspecified) | -1 | 3 | 0 | 105 | 0
CC/C(=N/O)C(=O)c1ccc(Br)cc1 | 0 | 2 | 21 | 88 | -2
COc1cccc(C2c3[nH]c4ccccc4c3CCN2CCCn2cccn2)c1 (stereo unspecified) | 9 | 3 | -31 | 132 | -2
COC(=O)c1[nH]c2cc(OC)ccc2c1NC(=O)c1nonc1C | 4 | 37* | 23 | 85 | 1
O=C(CN1CCOCC1)N/N=C/c1cc2ccccc2nc1Cl | -1 | 2 | 12 | 96 | 6
Cc1cnc(C(=O)N2CCc3c([nH]c4ccccc34)C2c2ccc(F)cc2)cn1 (stereo unspecified) | -7 | 3 | -12 | 116 | -2
CCOc1ccc(C2=Nn3c(nnc3-c3ccccc3OC)SC2)cc1 | -16 | 19* | -49 | 146* | 46
COc1cccc(-c2nnc3sc(-c4ccc(C)cc4)nn23)c1 | 7 | 33* | 20 | 92 | 68*
NC(N)=N/N=C/c1ccc(Br)cc1 | -4 | 24* | 15 | 92 | 113*
CC(C)c1ccc(NC(=O)C2CC(=O)Nc3nc4ccccc4n32)cc1 (stereo unspecified) | · | · | · | · | -1
CCc1nnc(NC(=O)CSc2nnc(COc3ccc(C)cc3)n2-c2ccccc2)s1 | -8 | 33* | 7 | 96 | 0
c1coc(CNc2ncnc3sc4c(c23)CCCCC4)c1 | -1 | 1 | 8 | 98 | -2
COCCOC(=O)c1[nH]c2c(c1C)C(=O)CC(c1ccc(N(C)C)cc1)C2 (stereo unspecified) | -2 | 2 | -7 | 109 | -1
Oc1c(CN2CCCCC2)cc(Br)c2cccnc12 | 5 | 7 | -37 | 135* | 3
CSc1cccc(NC(=O)Cc2ccccc2[N+](=O)[O-])c1 | 7 | 2 | -11 | 109 | 6
Cc1cc(N2CCCC2)ccc1/C=C1/C(=O)N(C)C(=S)N1C | -9 | 25* | -13 | 115 | 20
O=C(CSc1ccccc1)NCc1ccccn1 | -4 | 4 | -4 | 104 | -2
SMILES | STAT1 inh | MT stabilizer | STAT3 inh | STAT3 activator | b-catenin transl
Brc1ccc(C2=Nn3c(nnc3-c3n[nH]c4c3CCC4)SC2)cc1 | 18 | 34* | -1 | 106 | 146*
CCN(CC)C(=O)COc1ccc(/C=C(\C#N)S(=O)(=O)c2ccccc2)cc1OC | -5 | 2 | 5 | 104 | -2
COc1ccc(C2=Nn3c([n+](C)c4ccccc43)SC2)cc1 | 35* | 5 | 37 | 70 | -3
Cc1c(Br)c(O)c(Br)c2sc(=O)oc12 | · | · | · | · | -4
Cc1cc(NC(=O)c2coc(=O)c(Br)c2)ccc1C(C)C | · | · | · | · | -1
Oc1ccc(/C=C/c2ccc3ccccc3n2)cc1 | 72* | 4 | 102* | 18 | 5
Cc1[nH]c2ccccc2c1/C=C/c1nc2ccccc2c(=O)n1CCO | -6 | 5 | 23 | 86 | -4
